In ChEMBL document CHEMBL1268956, “3-Urea-1-(phenylmethyl)-pyridones as novel, potent, and selective EP3 receptor antagonists” (Bioorg Med Chem Lett, 2010):

Assays:
[1] = target: Prostaglandin E2 receptor EP2 subtype (Homo sapiens, UniProt P43116); assay: Displacement of radioligand from human EP2 receptor
[2] = target: Prostaglandin G/H synthase 1 (Homo sapiens, UniProt P23219); assay: Inhibition of human COX1 in human whole blood by ELISA; type: tissue-based
How it was run: (§1)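 Human whole blood; COX1 and COX2 inhibition read out in ELISA format.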

[3] = target: T1, Prostaglandin G/H synthase 2 (Homo sapiens, UniProt P35354); assay: Inhibition of human COX2 in human whole blood by ELISA; type: tissue-based; how it was run: as §1
T1 sequence (P35354 whole entry): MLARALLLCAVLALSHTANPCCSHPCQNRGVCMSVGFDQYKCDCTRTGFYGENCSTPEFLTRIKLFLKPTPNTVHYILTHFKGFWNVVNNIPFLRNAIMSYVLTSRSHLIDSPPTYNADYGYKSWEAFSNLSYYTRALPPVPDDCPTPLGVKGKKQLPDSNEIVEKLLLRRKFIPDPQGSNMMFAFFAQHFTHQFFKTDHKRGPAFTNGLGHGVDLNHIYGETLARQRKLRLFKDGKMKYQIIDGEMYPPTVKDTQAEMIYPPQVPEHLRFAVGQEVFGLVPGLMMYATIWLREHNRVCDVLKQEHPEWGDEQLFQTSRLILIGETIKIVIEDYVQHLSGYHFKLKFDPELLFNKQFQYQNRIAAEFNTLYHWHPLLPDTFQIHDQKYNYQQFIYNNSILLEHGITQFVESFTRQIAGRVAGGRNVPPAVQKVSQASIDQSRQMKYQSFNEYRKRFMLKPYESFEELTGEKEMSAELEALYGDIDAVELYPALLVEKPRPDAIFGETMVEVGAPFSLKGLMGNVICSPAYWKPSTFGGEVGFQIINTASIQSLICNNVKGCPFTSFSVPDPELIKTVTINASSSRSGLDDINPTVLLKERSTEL

[4] = target: Prostaglandin D2 receptor (Homo sapiens) (UniProt Q13258); assay: Displacement of radioligand from human DP receptor
[5] = target: Prostaglandin F2-alpha receptor (Homo sapiens, UniProt P43088); assay: Displacement of radioligand from human FP receptor
Thromboxane A2 receptor = target: T2, Thromboxane A2 receptor (Homo sapiens, UniProt P21731); assay: Displacement of radioligand from human TP receptor
T2 sequence (P21731 whole entry): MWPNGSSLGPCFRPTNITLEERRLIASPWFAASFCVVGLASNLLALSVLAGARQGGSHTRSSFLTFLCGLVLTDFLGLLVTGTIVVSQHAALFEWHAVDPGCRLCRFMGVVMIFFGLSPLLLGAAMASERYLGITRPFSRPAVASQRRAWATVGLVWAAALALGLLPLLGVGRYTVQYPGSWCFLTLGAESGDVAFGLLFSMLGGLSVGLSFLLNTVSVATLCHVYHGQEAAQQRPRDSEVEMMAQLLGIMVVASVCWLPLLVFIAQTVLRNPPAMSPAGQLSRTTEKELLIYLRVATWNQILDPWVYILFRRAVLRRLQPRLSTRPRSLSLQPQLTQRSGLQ

[6] = target: T3, Prostaglandin E2 receptor EP1 subtype (Homo sapiens, UniProt P34995); assay: Displacement of radioligand from human EP1 receptor
T3 sequence (P34995 whole entry): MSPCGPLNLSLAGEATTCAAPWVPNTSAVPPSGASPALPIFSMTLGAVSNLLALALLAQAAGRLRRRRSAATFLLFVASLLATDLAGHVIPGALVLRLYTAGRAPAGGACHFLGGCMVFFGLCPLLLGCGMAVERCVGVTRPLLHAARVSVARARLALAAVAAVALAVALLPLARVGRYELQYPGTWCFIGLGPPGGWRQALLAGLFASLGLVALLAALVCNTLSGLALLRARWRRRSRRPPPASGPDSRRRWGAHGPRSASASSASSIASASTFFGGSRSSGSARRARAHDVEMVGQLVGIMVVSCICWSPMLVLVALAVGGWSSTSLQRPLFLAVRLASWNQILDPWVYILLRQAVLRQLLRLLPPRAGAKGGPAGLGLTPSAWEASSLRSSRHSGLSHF

Cytochrome P450 1A2 = target: T4, Cytochrome P450 1A2 (Homo sapiens, UniProt P05177); assay: Inhibition of CYP1A2; type: ADME
T4 sequence (P05177 whole entry): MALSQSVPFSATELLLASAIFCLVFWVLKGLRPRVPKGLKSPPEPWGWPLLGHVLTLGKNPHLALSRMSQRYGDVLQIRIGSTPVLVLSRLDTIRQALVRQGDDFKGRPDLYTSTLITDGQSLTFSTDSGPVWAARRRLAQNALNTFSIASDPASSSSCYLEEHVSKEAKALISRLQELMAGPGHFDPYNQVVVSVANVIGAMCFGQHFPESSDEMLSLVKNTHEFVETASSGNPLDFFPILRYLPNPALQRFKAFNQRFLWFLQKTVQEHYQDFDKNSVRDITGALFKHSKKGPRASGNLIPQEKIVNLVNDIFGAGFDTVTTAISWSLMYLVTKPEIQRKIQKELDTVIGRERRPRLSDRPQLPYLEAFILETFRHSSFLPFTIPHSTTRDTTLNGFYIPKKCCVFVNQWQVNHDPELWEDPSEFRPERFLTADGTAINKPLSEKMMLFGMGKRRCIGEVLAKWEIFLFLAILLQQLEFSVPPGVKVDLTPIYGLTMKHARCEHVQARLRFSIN

[7] = target: T5, Prostaglandin E2 receptor EP3 subtype (Rattus norvegicus, UniProt P34980); assay: Inhibition of rat EP3 receptor
T5 sequence (P34980 whole entry): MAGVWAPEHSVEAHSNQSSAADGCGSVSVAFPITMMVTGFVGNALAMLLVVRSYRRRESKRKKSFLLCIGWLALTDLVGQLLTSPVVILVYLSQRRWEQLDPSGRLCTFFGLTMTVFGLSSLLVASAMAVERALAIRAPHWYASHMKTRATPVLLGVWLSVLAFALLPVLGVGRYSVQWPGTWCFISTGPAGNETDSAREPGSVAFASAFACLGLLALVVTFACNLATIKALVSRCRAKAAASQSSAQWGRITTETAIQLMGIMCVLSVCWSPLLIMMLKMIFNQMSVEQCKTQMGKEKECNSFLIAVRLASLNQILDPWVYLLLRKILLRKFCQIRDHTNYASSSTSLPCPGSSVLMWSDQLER

[8] = target: T6, Prostaglandin E2 receptor EP3 subtype (Homo sapiens, UniProt P43115); assay: Antagonist activity at human EP3 receptor expressed in human U2OS cells assessed as inhibition of PGE2-induced intracellular calcium mobilization by FLIPR assay; type: functional, cell-based
T6 sequence (P43115 whole entry): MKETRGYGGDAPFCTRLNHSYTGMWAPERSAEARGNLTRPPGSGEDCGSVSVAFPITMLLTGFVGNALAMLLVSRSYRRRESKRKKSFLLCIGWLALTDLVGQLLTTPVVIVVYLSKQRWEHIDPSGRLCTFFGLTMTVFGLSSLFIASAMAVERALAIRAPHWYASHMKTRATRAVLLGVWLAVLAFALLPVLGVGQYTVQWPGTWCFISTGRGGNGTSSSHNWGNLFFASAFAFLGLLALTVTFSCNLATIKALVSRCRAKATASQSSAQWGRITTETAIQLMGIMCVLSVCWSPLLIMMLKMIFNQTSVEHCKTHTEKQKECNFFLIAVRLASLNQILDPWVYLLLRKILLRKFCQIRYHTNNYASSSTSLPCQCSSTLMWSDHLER

[9] = target: Prostaglandin E2 receptor EP4 subtype (Homo sapiens, UniProt P35408); assay: Displacement of radioligand from human EP4 receptor
Chain of Prostaglandin E2 receptor EP4 subtype (P35408 whole entry): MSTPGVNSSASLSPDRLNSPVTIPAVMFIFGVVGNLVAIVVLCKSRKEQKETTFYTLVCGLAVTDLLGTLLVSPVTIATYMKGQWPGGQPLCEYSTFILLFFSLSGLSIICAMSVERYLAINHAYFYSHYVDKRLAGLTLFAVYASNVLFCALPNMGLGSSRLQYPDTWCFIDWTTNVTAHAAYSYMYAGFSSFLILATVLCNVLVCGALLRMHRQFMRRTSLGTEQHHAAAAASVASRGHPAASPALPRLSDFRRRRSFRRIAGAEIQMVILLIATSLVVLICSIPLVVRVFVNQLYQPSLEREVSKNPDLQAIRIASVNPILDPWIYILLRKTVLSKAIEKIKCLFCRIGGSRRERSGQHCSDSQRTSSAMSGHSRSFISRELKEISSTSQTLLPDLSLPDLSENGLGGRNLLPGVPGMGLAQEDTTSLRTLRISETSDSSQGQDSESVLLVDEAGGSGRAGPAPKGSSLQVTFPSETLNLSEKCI

Chain of Prostaglandin D2 receptor (Homo sapiens) (Q13258 whole entry, looked up): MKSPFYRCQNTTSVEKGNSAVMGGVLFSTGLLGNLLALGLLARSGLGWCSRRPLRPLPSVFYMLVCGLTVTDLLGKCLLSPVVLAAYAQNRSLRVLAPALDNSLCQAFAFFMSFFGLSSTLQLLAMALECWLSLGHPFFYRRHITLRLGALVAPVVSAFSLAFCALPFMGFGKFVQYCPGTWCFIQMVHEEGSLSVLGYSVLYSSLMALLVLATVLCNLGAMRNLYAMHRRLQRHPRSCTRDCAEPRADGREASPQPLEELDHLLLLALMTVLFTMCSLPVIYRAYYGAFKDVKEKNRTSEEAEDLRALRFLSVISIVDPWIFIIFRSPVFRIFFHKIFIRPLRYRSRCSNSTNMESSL
Chain of Prostaglandin G/H synthase 1 (P23219 whole entry): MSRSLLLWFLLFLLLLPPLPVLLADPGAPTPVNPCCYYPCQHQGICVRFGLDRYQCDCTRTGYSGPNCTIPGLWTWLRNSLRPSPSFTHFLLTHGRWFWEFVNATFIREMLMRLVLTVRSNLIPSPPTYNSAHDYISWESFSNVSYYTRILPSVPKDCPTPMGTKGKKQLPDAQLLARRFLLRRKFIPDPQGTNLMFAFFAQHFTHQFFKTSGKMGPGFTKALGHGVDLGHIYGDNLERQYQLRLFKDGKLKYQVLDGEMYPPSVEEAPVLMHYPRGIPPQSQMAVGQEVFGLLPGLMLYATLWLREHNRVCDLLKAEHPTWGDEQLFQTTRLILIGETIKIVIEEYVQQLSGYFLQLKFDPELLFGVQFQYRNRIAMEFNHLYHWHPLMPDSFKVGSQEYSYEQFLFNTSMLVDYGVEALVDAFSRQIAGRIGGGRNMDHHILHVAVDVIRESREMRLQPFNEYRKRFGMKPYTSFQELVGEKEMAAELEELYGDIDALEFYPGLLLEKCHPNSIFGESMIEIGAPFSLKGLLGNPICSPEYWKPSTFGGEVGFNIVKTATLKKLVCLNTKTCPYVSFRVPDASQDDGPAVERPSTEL
Chain of Prostaglandin F2-alpha receptor (P43088 whole entry): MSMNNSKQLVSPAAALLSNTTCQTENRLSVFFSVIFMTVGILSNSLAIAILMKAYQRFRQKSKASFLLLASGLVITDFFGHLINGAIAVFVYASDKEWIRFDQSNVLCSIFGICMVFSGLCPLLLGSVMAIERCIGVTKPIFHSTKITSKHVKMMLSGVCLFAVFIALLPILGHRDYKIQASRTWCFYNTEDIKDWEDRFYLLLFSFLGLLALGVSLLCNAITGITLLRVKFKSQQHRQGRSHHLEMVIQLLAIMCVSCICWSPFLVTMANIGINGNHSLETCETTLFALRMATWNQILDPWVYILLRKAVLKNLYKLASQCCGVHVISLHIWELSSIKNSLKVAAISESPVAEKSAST
Chain of Prostaglandin E2 receptor EP2 subtype (P43116 whole entry): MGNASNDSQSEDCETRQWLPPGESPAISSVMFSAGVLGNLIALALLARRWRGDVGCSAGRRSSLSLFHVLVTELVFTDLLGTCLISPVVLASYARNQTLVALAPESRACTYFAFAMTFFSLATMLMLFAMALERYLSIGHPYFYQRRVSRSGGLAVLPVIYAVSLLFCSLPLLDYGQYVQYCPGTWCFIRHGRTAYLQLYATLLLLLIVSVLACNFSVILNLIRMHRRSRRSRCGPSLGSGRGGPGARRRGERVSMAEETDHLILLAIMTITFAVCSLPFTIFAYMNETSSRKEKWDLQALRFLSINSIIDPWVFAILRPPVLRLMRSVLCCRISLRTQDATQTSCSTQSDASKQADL

Ki [1]: > 10 µM
Ki [2]: > 100 µM
Ki [3]: > 100 µM
pKi [4]: < 5
Ki [5]: > 10 µM
Ki (Thromboxane A2 receptor): > 10 µM
Ki [6]: > 10 µM
Ki (Cytochrome P450 1A2): 2 µM
Ki [7]: 0.158 µM
Ki [8]: 0.0501 µM
Ki [9]: > 10 µM
Structure (SMILES): CCc1cccc(NC(=O)Nc2cccn(Cc3ccccc3Cl)c2=O)c1
